This note sets out measurements from ChEMBL document CHEMBL1131143, “Predictive models for GABAA/benzodiazepine receptor subtypes: studies of quantitative structure-activity relationships for imidazobenzodiazepines at five recombinant GABAA/benzodiazepine receptor subtypes [alphaxbeta3gamma2 (x = 1-3, 5, and 6)] via comparative molecular field analysis” (J Med Chem, 1998).

Common to all, as to type: protein-complex assay
Test [1] addresses GABA-A receptor; alpha-1/beta-3/gamma-2 (Homo sapiens) (UniProt P14867+P18507+P28472). Kind of test: It is the ratio of Ki value for alpha-1-beta-3-gamma-2 to that of alpha-5-beta-3-gamma-2.
Test [2] addresses T1, GABA-A receptor; alpha-3/beta-3/gamma-2 (Homo sapiens, UniProt P18507+P28472+P34903).
T1 sequence (P18507 whole entry): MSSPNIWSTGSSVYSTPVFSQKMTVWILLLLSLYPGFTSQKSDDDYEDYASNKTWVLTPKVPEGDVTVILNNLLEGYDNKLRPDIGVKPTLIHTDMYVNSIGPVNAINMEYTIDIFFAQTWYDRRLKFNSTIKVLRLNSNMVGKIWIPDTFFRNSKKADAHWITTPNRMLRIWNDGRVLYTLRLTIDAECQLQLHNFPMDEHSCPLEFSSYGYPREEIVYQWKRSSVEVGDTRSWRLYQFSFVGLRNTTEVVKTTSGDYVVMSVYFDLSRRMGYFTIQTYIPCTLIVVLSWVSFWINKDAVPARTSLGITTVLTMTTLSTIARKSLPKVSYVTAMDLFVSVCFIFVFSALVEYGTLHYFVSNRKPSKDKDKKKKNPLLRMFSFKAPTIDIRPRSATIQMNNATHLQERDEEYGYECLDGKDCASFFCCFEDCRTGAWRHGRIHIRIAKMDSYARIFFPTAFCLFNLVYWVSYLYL
T1 sequence (P28472 whole entry): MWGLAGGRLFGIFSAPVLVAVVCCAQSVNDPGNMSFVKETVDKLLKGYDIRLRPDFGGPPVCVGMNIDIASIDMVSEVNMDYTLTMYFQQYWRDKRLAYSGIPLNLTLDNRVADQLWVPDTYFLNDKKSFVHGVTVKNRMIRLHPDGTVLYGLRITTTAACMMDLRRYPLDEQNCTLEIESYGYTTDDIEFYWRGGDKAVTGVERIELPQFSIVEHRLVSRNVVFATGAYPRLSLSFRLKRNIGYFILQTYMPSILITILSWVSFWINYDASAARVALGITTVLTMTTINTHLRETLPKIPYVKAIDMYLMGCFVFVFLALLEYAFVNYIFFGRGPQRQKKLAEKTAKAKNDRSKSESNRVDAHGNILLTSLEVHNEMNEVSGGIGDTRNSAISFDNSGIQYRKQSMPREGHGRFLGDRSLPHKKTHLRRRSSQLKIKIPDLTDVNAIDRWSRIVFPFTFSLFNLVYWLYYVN
T1 sequence (P34903 whole entry): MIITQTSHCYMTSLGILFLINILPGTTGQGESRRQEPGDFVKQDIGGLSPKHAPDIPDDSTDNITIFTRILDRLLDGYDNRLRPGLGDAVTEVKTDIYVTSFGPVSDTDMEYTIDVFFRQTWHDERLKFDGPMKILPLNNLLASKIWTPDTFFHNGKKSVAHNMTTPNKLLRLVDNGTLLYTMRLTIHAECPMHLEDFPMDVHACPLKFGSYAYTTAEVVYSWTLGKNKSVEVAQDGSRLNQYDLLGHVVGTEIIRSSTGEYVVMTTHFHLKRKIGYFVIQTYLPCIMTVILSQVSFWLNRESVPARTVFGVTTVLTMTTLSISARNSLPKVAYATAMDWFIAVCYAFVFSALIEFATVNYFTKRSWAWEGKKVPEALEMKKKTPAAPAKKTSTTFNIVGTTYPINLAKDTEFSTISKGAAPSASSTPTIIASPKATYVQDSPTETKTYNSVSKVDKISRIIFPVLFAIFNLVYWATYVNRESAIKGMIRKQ
Kind of test: Binding affinity against alpha-3-beta-3-gamma-2 GABAA/BzR receptor subtype.

For test [3], the target named is T2, GABA-A receptor; alpha-2/beta-3/gamma-2 (Homo sapiens, UniProt P18507+P28472+P47869).
T2 sequence (P18507 whole entry): T1 sequence (P18507 whole entry)
T2 sequence (P28472 whole entry): T1 sequence (P28472 whole entry)
T2 sequence (P47869 whole entry): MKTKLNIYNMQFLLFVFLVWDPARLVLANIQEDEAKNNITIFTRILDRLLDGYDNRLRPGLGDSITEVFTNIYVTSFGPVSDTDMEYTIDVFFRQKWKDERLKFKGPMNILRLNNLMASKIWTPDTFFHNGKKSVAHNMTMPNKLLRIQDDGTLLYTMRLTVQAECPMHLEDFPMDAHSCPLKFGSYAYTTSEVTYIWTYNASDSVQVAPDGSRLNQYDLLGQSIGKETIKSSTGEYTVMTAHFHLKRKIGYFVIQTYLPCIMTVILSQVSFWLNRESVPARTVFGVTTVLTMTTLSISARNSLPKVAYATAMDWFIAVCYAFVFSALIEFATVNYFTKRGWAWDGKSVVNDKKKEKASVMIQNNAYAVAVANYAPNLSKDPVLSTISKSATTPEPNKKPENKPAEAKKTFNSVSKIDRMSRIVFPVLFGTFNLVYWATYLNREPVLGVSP
The experiment in a line: Binding affinity tested against alpha-2-beta-3-gamma-2 GABAA/BzR receptor subtype.

In test [4] the target is T3, GABA-A receptor; alpha-5/beta-3/gamma-2 (Homo sapiens, UniProt P18507+P28472+P31644).
T3 sequence (P18507 whole entry): T1 sequence (P18507 whole entry)
T3 sequence (P28472 whole entry): T1 sequence (P28472 whole entry)
T3 sequence (P31644 whole entry): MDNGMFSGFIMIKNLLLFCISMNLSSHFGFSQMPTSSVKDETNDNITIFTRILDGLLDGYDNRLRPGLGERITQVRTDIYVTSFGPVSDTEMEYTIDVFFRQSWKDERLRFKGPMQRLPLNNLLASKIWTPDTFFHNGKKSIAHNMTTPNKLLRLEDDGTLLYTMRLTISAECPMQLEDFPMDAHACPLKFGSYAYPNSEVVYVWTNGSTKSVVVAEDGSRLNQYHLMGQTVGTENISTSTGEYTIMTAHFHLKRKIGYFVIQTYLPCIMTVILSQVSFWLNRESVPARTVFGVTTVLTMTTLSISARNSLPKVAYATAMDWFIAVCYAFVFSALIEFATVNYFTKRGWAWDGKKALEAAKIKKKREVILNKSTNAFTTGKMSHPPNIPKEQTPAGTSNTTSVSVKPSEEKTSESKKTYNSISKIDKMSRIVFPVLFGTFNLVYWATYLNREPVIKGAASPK
The experiment in a line: Binding affinity for Gamma-aminobutyric acid A receptor alpha-5-beta-3-gamma-2.

For test [5], the target named is T4, GABA-A receptor; alpha-1/beta-3/gamma-2 (Homo sapiens, UniProt P14867+P18507+P28472).
T4 sequence (P14867 whole entry): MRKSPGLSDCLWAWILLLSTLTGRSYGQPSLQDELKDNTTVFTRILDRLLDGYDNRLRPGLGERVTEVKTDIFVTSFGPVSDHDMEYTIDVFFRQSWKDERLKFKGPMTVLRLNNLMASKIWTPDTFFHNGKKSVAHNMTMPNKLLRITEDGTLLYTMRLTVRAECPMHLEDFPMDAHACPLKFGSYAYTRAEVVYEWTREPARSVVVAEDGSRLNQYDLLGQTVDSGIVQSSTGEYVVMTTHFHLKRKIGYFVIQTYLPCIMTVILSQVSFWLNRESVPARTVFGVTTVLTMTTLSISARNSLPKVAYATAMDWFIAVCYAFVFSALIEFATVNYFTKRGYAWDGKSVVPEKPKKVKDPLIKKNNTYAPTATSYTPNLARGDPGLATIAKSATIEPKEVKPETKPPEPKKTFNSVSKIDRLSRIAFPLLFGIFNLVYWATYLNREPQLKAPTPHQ
T4 sequence (P18507 whole entry): T1 sequence (P18507 whole entry)
T4 sequence (P28472 whole entry): T1 sequence (P28472 whole entry)
Kind of test: Binding affinity against alpha-1-beta-3-gamma-2 GABAA/BzR receptor subtype.

Test [6] addresses GABA-A receptor; alpha-6/beta-3/gamma-2 (Homo sapiens, UniProt P18507+P28472+Q16445). The experiment in a line: Binding affinity against Gamma-aminobutyric acid A receptor alpha-6-beta-3-gamma-2. The method in brief:
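Cells scraped into PBS, spun at 3000g, resuspended in 10 mM KH₂PO₄/100 mM KCl pH 7.4. Nonspecific binding with 10⁻⁵ M diazepam; 1 h to equilibrium at 4 °C; filtration, ice-cold buffer wash, scintillation counting.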

As usually defined, the Ki is a dissociation constant, usually derived from enzyme kinetics or from competition with a known ligand. Read a low Ki as a stronger hold on the target.

GABA-A receptor; alpha-6/beta-3/gamma-2, sequence (Q16445 whole entry, one chain of several): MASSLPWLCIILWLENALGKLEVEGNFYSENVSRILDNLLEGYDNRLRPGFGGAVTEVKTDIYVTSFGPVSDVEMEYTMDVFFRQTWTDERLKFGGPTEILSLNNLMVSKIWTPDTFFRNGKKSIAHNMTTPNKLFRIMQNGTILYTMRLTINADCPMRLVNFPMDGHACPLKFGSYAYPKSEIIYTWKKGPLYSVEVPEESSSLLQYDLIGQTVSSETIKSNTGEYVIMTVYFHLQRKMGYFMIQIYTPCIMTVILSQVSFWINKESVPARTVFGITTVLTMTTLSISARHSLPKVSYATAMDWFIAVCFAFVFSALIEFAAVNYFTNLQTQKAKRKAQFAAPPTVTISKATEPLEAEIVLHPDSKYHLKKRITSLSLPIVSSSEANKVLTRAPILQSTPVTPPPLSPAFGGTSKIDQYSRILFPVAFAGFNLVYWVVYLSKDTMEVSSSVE

Take `CC(C)N(Cc1ncn2c1CN(C)C(=O)c1cc(Cl)ccc1-2)C(C)C`: the Ratio in test [1] turned out to be 3.2. Further, the inhibitory constant (Ki) amounted to 6270 nM in test [2]; 12600 nM in test [3]; 1350 nM in test [4]; 4200 nM in test [5]; 8600 nM in test [6].
For the molecule `C#Cc1ccc2c(c1)C(=O)N1CCC[C@H]1c1c(-c3nc(CC)no3)ncn1-2`, the Ratio in test [1] was 36. For the same molecule, the inhibition constant Ki in test [2] came out at 85 nM; in test [3] it was 40 nM; in test [4] it was 2.4 nM; in test [5], 86 nM; in test [6] it was 150 nM.
As to `CCOC(=O)c1ncn2c1[C@@H]1CCCN1C(=O)c1cc(OC)ccc1-2`, in test [1], the Ratio worked out at 108. Besides, the inhibition constant Ki in test [2] was 27.5 nM; in test [3], 27.4 nM; in test [4], 0.45 nM; in test [5] it was 48.5 nM; in test [6] it was 83.2 nM.
For the molecule `CCN(CC)Cc1ncn2c1CN(C)C(=O)c1cc(Cl)ccc1-2`, the Ratio in test [1] was 3.2. The Ki in test [2] was 15400 nM; in test [3] it was 30000 nM; in test [4], 2580 nM; in test [5] it was 9480 nM; in test [6] it was 30200 nM.
`CN1Cc2c(C(=O)OC(C)(C)C)ncn2-c2ccc(C#C[Si](C)(C)C)cc2C1=O`: the Ratio in test [1] was 75.5. Also, the inhibition constant (Ki) in test [2] turned out to be 255 nM; in test [3], 143 nM; in test [4] it was 2.61 nM; in test [5] it was 197 nM; in test [6], 58.6 nM.
On to `CCOC(=O)c1ncn2c1[C@@H]1CCCN1C(=O)c1cc(Br)ccc1-2`, for which, in test [1], the Ratio was determined as 49. Besides, the Ki is 15 nM in test [2]; 29 nM in test [3]; 1 nM in test [4]; 49 nM in test [5]; 46 nM in test [6].
On to `CCOC(=O)c1ncn2c1CN(C)C(=O)c1cc(OCC)ccc1-2`, for which, in test [1], the Ratio is 12.4. The inhibition constant (Ki) in test [2] was found to be 16.9 nM; in test [3], 36 nM; in test [4] it was 1.07 nM; in test [5], 11.2 nM; in test [6] it was 51.5 nM.
In the case of `C#Cc1ccc2c(c1)C(=O)N(C)Cc1c(C(=O)OC(C)(C)C)ncn1-2`, the Ratio in test [1] was found to be 67.3. The Ki in test [2] turned out to be 18.7 nM; in test [3] it was 26.3 nM; in test [4], 0.4 nM; in test [5], 26.9 nM; in test [6], 5.1 nM.
Take `CCOCc1ncn2c1CN(C)C(=O)c1cc(Cl)ccc1-2`: the Ratio in test [1] is above 3.6. Further, the Ki is above 300 nM in test [2]; above 300 nM in test [3]; 82.7 nM in test [4]; above 300 nM in test [5]; above 300 nM in test [6].
With `CN1Cc2c(C(=O)OC(C)(C)C)ncn2-c2ccc(N=C=S)cc2C1=O`, in test [1], the Ratio amounted to 6.8. The inhibition constant Ki amounted to 50 nM in test [2]; 33.7 nM in test [3]; 2.5 nM in test [4]; 17.1 nM in test [5]; 30.7 nM in test [6].
`CCc1ccc2c(c1)C(=O)N(C)Cc1c(C(=O)OC(C)(C)C)ncn1-2`: in test [1], the Ratio worked out at 8.6. The Ki in test [2] is 25.3 nM; in test [3] it was 56 nM; in test [4], 1.72 nM; in test [5], 14.8 nM; in test [6], 22.9 nM.
For `CN1Cc2c(C(=O)OC(C)(C)C)ncn2-c2ccc(I)cc2C1=O`, the Ratio in test [1] was found to be 25.5. Moreover, the inhibition constant (Ki) in test [2] was 10.9 nM; in test [3], 11.2 nM; in test [4], 0.38 nM; in test [5], 9.7 nM; in test [6] it was 4.6 nM.
Consider `CCOC(=O)c1ncn2c1CN(C)C(=O)c1cc(CC)ccc1-2`, for which the Ratio in test [1] amounted to 13.6. Moreover, the Ki in test [2] is 26.1 nM; in test [3], 27 nM; in test [4], 1.5 nM; in test [5] it was 20.4 nM; in test [6], 176 nM.
With `CCOC(=O)c1ncn2c1CN(C)C(=O)c1cc(C#N)ccc1-2`, the Ratio in test [1] came to 1.67. Also, the inhibition constant Ki in test [2] was 19 nM; in test [3] it was 45 nM; in test [4], 6 nM; in test [5], 10 nM; in test [6], above 1000 nM.
Consider `CCc1ncn2c1CN(C)C(=O)c1cc(Cl)ccc1-2`, for which the Ratio in test [1] was 2.2. For the same molecule, the Ki in test [2] turned out to be 1130 nM; in test [3], 1530 nM; in test [4], 182 nM; in test [5], 408 nM; in test [6] it was 3650 nM.
As to `COCc1ncn2c1CN(C)C(=O)c1cc(Cl)ccc1-2`, in test [1], the Ratio is above 7.7. Also, the Ki was above 300 nM in test [2]; above 300 nM in test [3]; 38.8 nM in test [4]; above 300 nM in test [5]; above 300 nM in test [6].
As for `CN1Cc2c(C(=O)OCC3CC3)ncn2-c2ccc(Cl)cc2C1=O`, in test [1], the Ratio stood at 1.7. Also, the Ki in test [2] turned out to be 42.5 nM; in test [3], 48.2 nM; in test [4] it was 9.8 nM; in test [5] it was 16.4 nM; in test [6], 168 nM.
